Experimental findings from ChEMBL document CHEMBL3045579, “Herbicidal activity of cineole derivatives” (2010) are described below.

SMILES strings stand for the structures. Activity calls are given as the source filed them. No cut-off for these calls is given here.

Holding throughout (assay type): functional
Experiment [1] relates to Lolium rigidum. As to the kind of experiment: Pre-emergence herbicidal activity against Lolium rigidum seeds assessed as seed germination at 0.1 mol/l at 25 degC after 72 hr by laboratory-based agar medium bioassay relative to 1,8-Cineole. The gist of the method: (§1)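 Agar-plate assay as above: compound in organic solvent evaporated onto Ca/B water agar, 10 seeds × 5 dishes, 72 h at 25 °C in light. Germination, root length or shoot length at 0.1 mol L^-1 expressed relative to 1,8-cineole.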

Experiment [2] relates to Lolium rigidum. In words: Pre-emergence herbicidal activity against Lolium rigidum seeds assessed as shoot length at 0.1 mol/l at 25 degC after 72 hr by laboratory-based agar medium bioassay relative to 1,8-Cineole. The method in brief:
as §1

Experiment [3] relates to Radish. As to the kind of experiment: Pre-emergence herbicidal activity against Raphanus sativus var.Long scarlet (radish) seeds assessed as root length at 0.1 mol/l at 25 degC after 72 hr by laboratory-based agar medium bioassay relative to control. The gist of the method:
(§2)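 Solutions tested at 1 to 1 × 10^-4 mol L^-1. 10 seeds/dish, 5 randomized replicate dishes angled ~70°. Incubated 72 h at 25 °C in light. Solvent and no-solvent controls. Germination, root length and shoot length recorded.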

Experiment [4] deals with Lolium rigidum. As to the kind of experiment: Pre-emergence herbicidal activity against Lolium rigidum seeds assessed as concentration required to suppress shoot growth at 25 degC after 72 hr by laboratory-based agar medium bioassay.
Experiment [5] relates to Lolium rigidum. In words: Pre-emergence herbicidal activity against Lolium rigidum seeds assessed as concentration required to suppress seed germination at 25 degC after 72 hr by laboratory-based agar medium bioassay.
Experiment [6] deals with Lolium rigidum. As to the kind of experiment: Pre-emergence herbicidal activity against Lolium rigidum seeds assessed as concentration required to suppress root growth at 25 degC after 72 hr by laboratory-based agar medium bioassay.
In experiment [7] the test system is Radish. In words: Pre-emergence herbicidal activity against Raphanus sativus var.Long scarlet (radish) seeds assessed as concentration required to suppress seed germination at 25 degC after 72 hr by laboratory-based agar medium bioassay.
The test system of experiment [8] is Radish. In words: Pre-emergence herbicidal activity against Raphanus sativus var.Long scarlet (radish) seeds assessed as concentration required to suppress shoot growth at 25 degC after 72 hr by laboratory-based agar medium bioassay.
Experiment [9] deals with Radish. In words: Pre-emergence herbicidal activity against Raphanus sativus var.Long scarlet (radish) seeds assessed as concentration required to suppress root growth at 25 degC after 72 hr by laboratory-based agar medium bioassay.
Experiment [10] has as its system Lolium rigidum. As to the kind of experiment: Pre-emergence herbicidal activity against Lolium rigidum seeds assessed as root length at 0.1 mol/l at 25 degC after 72 hr by laboratory-based agar medium bioassay relative to 1,8-Cineole. The gist of the method: as §1
The test system of experiment [11] is Radish. In words: Pre-emergence herbicidal activity against Raphanus sativus var.Long scarlet (radish) seeds assessed as seed germination at 0.1 mol/l at 25 degC after 72 hr by laboratory-based agar medium bioassay relative to 1,8-Cineole. The gist of the method: as §1
The test system of experiment [12] is Radish. As to the kind of experiment: Pre-emergence herbicidal activity against Raphanus sativus var.Long scarlet (radish) seeds assessed as shoot length at 0.1 mol/l at 25 degC after 72 hr by laboratory-based agar medium bioassay relative to 1,8-Cineole. The method in brief:
as §1

The subject of experiment [13] is Radish. As to the kind of experiment: Pre-emergence herbicidal activity against Raphanus sativus var.Long scarlet (radish) seeds assessed as root length at 0.1 mol/l at 25 degC after 72 hr by laboratory-based agar medium bioassay relative to 1,8-Cineole. The method in brief:
as §1

For experiment [14], the system named is Lolium rigidum. In words: Pre-emergence herbicidal activity against Lolium rigidum seeds assessed as seed germination at 0.1 mol/l at 25 degC after 72 hr by laboratory-based agar medium bioassay relative to control. The method in brief: as §2
The subject of experiment [15] is Lolium rigidum. As to the kind of experiment: Pre-emergence herbicidal activity against Lolium rigidum seeds assessed as shoot length at 0.1 mol/l at 25 degC after 72 hr by laboratory-based agar medium bioassay relative to control. The gist of the method: as §2
Experiment [16] has as its system Lolium rigidum. In words: Pre-emergence herbicidal activity against Lolium rigidum seeds assessed as root length at 0.1 mol/l at 25 degC after 72 hr by laboratory-based agar medium bioassay relative to control. The method in brief:
as §2

In experiment [17] the test system is Radish. In words: Pre-emergence herbicidal activity against Raphanus sativus var.Long scarlet (radish) seeds assessed as seed germination at 0.1 mol/l at 25 degC after 72 hr by laboratory-based agar medium bioassay relative to control. The gist of the method: as §2
Experiment [18] concerns Radish. As to the kind of experiment: Pre-emergence herbicidal activity against Raphanus sativus var.Long scarlet (radish) seeds assessed as shoot length at 0.1 mol/l at 25 degC after 72 hr by laboratory-based agar medium bioassay relative to control. The gist of the method:
as §2

On to `CC1(C)OC2(C)CC[C@H]1C[C@H]2O` (single isomer, unassigned) [2-endo-hydroxy-1,8-cineole], for which the Ratio with Lolium rigidum [1] is on record as 0.6; in the experiment with Lolium rigidum [2], 1.8; in the experiment with Lolium rigidum [10] it was 0.6; in the experiment with Radish [11] it was 13.1; in the experiment on Radish [13], 5.5. Also, the Activity in the experiment with Radish [3] turned out to be 6.8%; with Lolium rigidum [4], 0.01 mol/L; with Lolium rigidum [5], 0.1 mol/L; with Lolium rigidum [6] it was 0.1 mol/L; in the experiment on Radish [7], 0.01 mol/L; with Radish [8] it was 0.1 mol/L. In addition, the Activity is 0.01 mol/L in the experiment on Radish [9]; 51.5% with Lolium rigidum [14]; 15.4% in the experiment with Lolium rigidum [15]; 39.5% in the experiment on Lolium rigidum [16]; 2.6% in the experiment on Radish [17]; 0% with Radish [18]. In addition, the inhibition entry in the experiment on Radish [12] was “Active”.
Consider `CC(=O)O[C@H]1C[C@@]2(C)CC[C@H]1C(C)(C)O2` (racemic) [3-Exo-acetoxy-1,8-cineole], for which the Ratio in the experiment with Lolium rigidum [1] was found to be 0.9; with Lolium rigidum [2] it was 1.3; in the experiment with Lolium rigidum [10] it was 2.9; with Radish [11], 1.8; in the experiment on Radish [12], 1; in the experiment on Radish [13], 1.3. Besides, the Activity in the experiment on Radish [3] is 29.2%; in the experiment on Lolium rigidum [4] it was 0.1 mol/L; in the experiment with Lolium rigidum [5], 0.1 mol/L; with Lolium rigidum [6], 0.1 mol/L; in the experiment with Radish [7], 0.01 mol/L; in the experiment on Radish [8], 1 mol/L. Moreover, the Activity came out at 0.01 mol/L in the experiment with Radish [9]; 34.1% with Lolium rigidum [14]; 21.3% in the experiment on Lolium rigidum [15]; 7.6% in the experiment on Lolium rigidum [16]; 18.9% in the experiment with Radish [17]; 64.3% with Radish [18].
For `CC(C)[C@]12CC[C@@](C)(O1)[C@H](O)C2` (racemic) [2-Exo-hydroxy-1,4-cineole], the Ratio in the experiment on Lolium rigidum [1] is given as 1.4; in the experiment on Lolium rigidum [2], 1.2; in the experiment on Lolium rigidum [10], 3.7; in the experiment with Radish [11] it was 13.1; in the experiment on Radish [12] it was 1.6; in the experiment with Radish [13] it was 3.7. Besides, the Activity with Radish [3] was 9.9%; with Lolium rigidum [4], 0.1 mol/L; in the experiment with Lolium rigidum [5] it was 0.1 mol/L; in the experiment on Lolium rigidum [6], 0.01 mol/L; with Radish [7] it was 0.1 mol/L; in the experiment with Radish [8], 0.1 mol/L. For the same molecule, the Activity is 0.1 mol/L in the experiment on Radish [9]; 21.7% in the experiment on Lolium rigidum [14]; 23.1% with Lolium rigidum [15]; 6.1% in the experiment on Lolium rigidum [16]; 2.6% with Radish [17]; 41.7% in the experiment with Radish [18].
For `CC1(C)O[C@]2(C)CC[C@@H]1[C@@H](OC(=O)c1ccccc1)C2` (racemic) [3-exo-benzoxy-1,8-cineole], the Ratio with Lolium rigidum [1] was 0.4; with Lolium rigidum [2], 0.7; in the experiment on Lolium rigidum [10], 2.1; in the experiment on Radish [11], 0.3; in the experiment on Radish [12] it was 1.1; with Radish [13], 0.8. The Activity in the experiment with Radish [3] turned out to be 42.4%; in the experiment on Lolium rigidum [4], 0.1 mol/L; in the experiment on Lolium rigidum [5], 0.1 mol/L; in the experiment with Lolium rigidum [6], 0.01 mol/L; in the experiment on Radish [7] it was 1 mol/L; in the experiment with Radish [8], 0.1 mol/L. Besides, the Activity in the experiment with Radish [9] amounted to 0.01 mol/L; in the experiment on Lolium rigidum [14], 82.2%; in the experiment with Lolium rigidum [15], 41.6%; in the experiment with Lolium rigidum [16], 10.9%; in the experiment on Radish [17], 98%; in the experiment on Radish [18], 61%.
Consider `CC(=O)O[C@@H]1C[C@@]2(C(C)C)CC[C@@]1(C)O2` (racemic) [2-exo-acetoxy-1,4-cineole], for which the inhibition entry in the experiment with Lolium rigidum [1], with Lolium rigidum [2], in the experiment with Lolium rigidum [10] and with Radish [12] was “Active” each time. For the same molecule, the Activity in the experiment on Radish [3] is listed as 2.7%; with Lolium rigidum [4] it was 0.01 mol/L; with Lolium rigidum [5], 0.1 mol/L; with Lolium rigidum [6], 0.01 mol/L; in the experiment on Radish [7] it was 0.01 mol/L; with Radish [8] it was 0.01 mol/L. Further, the Activity is 0.01 mol/L in the experiment on Radish [9]; 0% in the experiment on Lolium rigidum [14]; 0% with Lolium rigidum [15]; 0% with Lolium rigidum [16]; 4.5% in the experiment on Radish [17]; 0% in the experiment with Radish [18]. Also, the Ratio in the experiment on Radish [11] was found to be 7.5; in the experiment with Radish [13], 3.5.
With `CCCC(=O)O` [BUTYRIC ACID], the inhibition result in the experiment on Lolium rigidum [1], in the experiment on Lolium rigidum [2], in the experiment with Lolium rigidum [10], with Radish [11], in the experiment on Radish [12] and with Radish [13] was “Active” throughout. In addition, the Activity was found to be 0% in the experiment on Radish [3]; 0.1 mol/L in the experiment on Lolium rigidum [4]; 0.01 mol/L in the experiment on Lolium rigidum [5]; 0.01 mol/L in the experiment with Lolium rigidum [6]; 0.1 mol/L in the experiment on Radish [7]; 0.01 mol/L with Radish [8]. Further, the Activity in the experiment on Radish [9] is reported as 0.01 mol/L; in the experiment on Lolium rigidum [14], 0%; with Lolium rigidum [15], 0%; in the experiment with Lolium rigidum [16], 0%; in the experiment with Radish [17], 0%; in the experiment with Radish [18] it was 0%.
With `CC(=O)O` [ACETIC ACID], the inhibition entry in the experiment with Lolium rigidum [1], in the experiment on Lolium rigidum [2], with Lolium rigidum [10], in the experiment on Radish [11], in the experiment with Radish [12] and in the experiment with Radish [13] was “Active” in each case. For the same molecule, the Activity in the experiment on Radish [3] is recorded as 0%; in the experiment with Lolium rigidum [4] it was 0.01 mol/L; in the experiment with Lolium rigidum [5] it was 0.1 mol/L; with Lolium rigidum [6], 0.01 mol/L; with Radish [7] it was 0.1 mol/L; in the experiment with Radish [8], 0.1 mol/L. Besides, the Activity with Radish [9] came out at 0.1 mol/L; in the experiment with Lolium rigidum [14] it was 0%; in the experiment with Lolium rigidum [15], 0%; with Lolium rigidum [16] it was 0%; in the experiment with Radish [17] it was 0%; with Radish [18], 0%.
As for `CC(C)[C@]12CC[C@@](C)(O1)[C@H](OC(=O)CC(C)(C)C)C2` (racemic) [2-exo-t-butylacetoxy-1,4-cineole], the Activity with Radish [3] came to 55.8%; in the experiment on Lolium rigidum [4] it was 0.1 mol/L; with Lolium rigidum [5], 0.1 mol/L; with Lolium rigidum [6], 0.01 mol/L; with Radish [7], 0.1 mol/L; in the experiment on Radish [8], 0.01 mol/L. Besides, the Activity in the experiment with Radish [9] is 0.01 mol/L; in the experiment with Radish [17], 42.9%; with Radish [18], 71.2%. The Ratio in the experiment on Radish [11] amounted to 0.8; in the experiment with Radish [12] it was 0.9; with Radish [13], 0.7.
As to `CCCC(=O)O[C@@H]1C[C@@]2(C(C)C)CC[C@@]1(C)O2` (racemic) [2-exo-butoxy-1,4-cineole], the inhibition result in the experiment with Radish [11], in the experiment on Radish [12] and in the experiment on Radish [13] was “Active” throughout.
